Laboratory results reported in ChEMBL document CHEMBL2202974 (J Med Chem, 2011).

Experiments:
[1] = Drug uptake in monkey lateral temporal cortex at 4.92 to 6.6 mCi, iv administered as bolus dose measured up to 20 mins by PET imaging analysis; type: ADME, organism-based, Macaca mulatta; details: rhesus monkey, in vivo
[2] = Drug uptake in monkey hypothalamus at 4.92 to 6.6 mCi, iv administered as bolus dose measured up to 20 mins by PET imaging analysis; type: ADME, organism-based, Macaca mulatta; details: rhesus monkey, in vivo
[3] = Drug uptake in SB612111-pretreated monkey amygdala at 4.92 to 6.6 mCi, iv administered at 10 mins post SB612111-treatment measured within 10 mins by PET imaging analysis; type: ADME, organism-based, Macaca mulatta; details: rhesus monkey, in vivo
[4] = Drug uptake in monkey hypothalamus at 6.2 mCi, iv administered as bolus dose followed by SB612111-treatment at 40 mins measured at 100 mins by PET imaging analysis; type: ADME, organism-based, Macaca mulatta; details: rhesus monkey, in vivo
Procedure, shortened: (§1)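 Anesthetised rhesus monkey given iv bolus of radioligand; the NOP antagonist was given at 40 min after radioligand to test displacement. PET regional time-activity curves were expressed as %SUV.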

[5] = Drug uptake in monkey cerebellum at 4.92 to 6.6 mCi, iv administered as bolus dose measured at 120 mins by PET imaging analysis; type: ADME, organism-based, Macaca mulatta; details: rhesus monkey, in vivo, 2 h
[6] = Drug uptake in SB612111-pretreated monkey cerebellum at 4.92 to 6.6 mCi, iv administered at 10 mins post SB612111-treatment measured from 10 to 120 mins by PET imaging analysis; type: ADME, organism-based, Macaca mulatta; details: rhesus monkey, in vivo
[7] = Drug uptake in SB612111-pretreated monkey caudate at 4.92 to 6.6 mCi, iv administered at 10 mins post SB612111-treatment measured from 10 to 120 mins by PET imaging analysis; type: ADME, organism-based, Macaca mulatta, Caudate nucleus; details: rhesus monkey, in vivo
[8] = Drug uptake in SB612111-pretreated monkey caudate at 4.92 to 6.6 mCi, iv administered at 10 mins post SB612111-treatment measured within 10 mins by PET imaging analysis; type: ADME, organism-based, Macaca mulatta, Caudate nucleus; details: rhesus monkey, in vivo
[9] = Drug uptake in monkey caudate at 6.2 mCi, iv administered as bolus dose followed by SB612111-treatment at 40 mins measured at 100 mins by PET imaging analysis; type: ADME, organism-based, Macaca mulatta, Caudate nucleus; details: rhesus monkey, in vivo; procedure, shortened: as §1
[10] = Drug uptake in monkey hypothalamus at 6.2 mCi, iv administered as bolus dose followed by naloxone-treatment at 37 mins measured at 120 mins by PET imaging analysis; type: ADME, organism-based, Macaca mulatta; details: rhesus monkey, in vivo, 2 h
Procedure, shortened: (§2)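 Anesthetised rhesus monkey given iv bolus of radioligand; a high dose of naloxone was given at 37 min after radioligand. PET regional time-activity curves were expressed as %SUV.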

[11] = Chemical stability of the compound in sodium phosphate buffer after 2 hrs at pH 7.4; type: physicochemical; details: read-out: Stability
[12] = Drug uptake in monkey amygdala at 4.92 to 6.6 mCi, iv administered as bolus dose measured up to 20 mins by PET imaging analysis; type: ADME, organism-based, Macaca mulatta; details: rhesus monkey, in vivo
[13] = Drug uptake in monkey caudate at 4.92 to 6.6 mCi, iv administered as bolus dose measured up to 20 mins by PET imaging analysis; type: ADME, organism-based, Macaca mulatta, Caudate nucleus; details: rhesus monkey, in vivo
[14] = Drug uptake in SB612111-pretreated monkey hypothalamus at 4.92 to 6.6 mCi, iv administered at 10 mins post SB612111-treatment measured within 10 mins by PET imaging analysis; type: ADME, organism-based, Macaca mulatta; details: rhesus monkey, in vivo
[15] = Drug uptake in monkey cerebellum at 6.2 mCi, iv administered as bolus dose followed by SB612111-treatment at 40 mins measured at 100 mins by PET imaging analysis; type: ADME, organism-based, Macaca mulatta; details: rhesus monkey, in vivo; procedure, shortened: as §1
[16] = Drug uptake in monkey cerebellum at 4.92 to 6.6 mCi, iv administered as bolus dose measured up to 20 mins by PET imaging analysis; type: ADME, organism-based, Macaca mulatta; details: rhesus monkey, in vivo
[17] = Drug uptake in SB612111-pretreated monkey amygdala at 4.92 to 6.6 mCi, iv administered at 10 mins post SB612111-treatment measured from 10 to 120 mins by PET imaging analysis; type: ADME, organism-based, Macaca mulatta; details: rhesus monkey, in vivo
[18] = Drug uptake in SB612111-pretreated monkey hypothalamus at 4.92 to 6.6 mCi, iv administered at 10 mins post SB612111-treatment measured from 10 to 120 mins by PET imaging analysis; type: ADME, organism-based, Macaca mulatta; details: rhesus monkey, in vivo
[19] = Drug uptake in SB612111-pretreated monkey cerebellum at 4.92 to 6.6 mCi, iv administered at 10 mins post SB612111-treatment measured within 10 mins by PET imaging analysis; type: ADME, organism-based, Macaca mulatta; details: rhesus monkey, in vivo
[20] = Fraction unbound in monkey plasma; type: ADME, cell-free, Macaca mulatta; details: rhesus monkey
Procedure, shortened: (§3)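 Plasma free fraction of the radioligand measured in vitro. Monkey: 3 samples from each of two monkeys (n = 6). Human: pooled plasma, three samples from each of two subjects.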

[21] = Drug uptake in SB612111-pretreated monkey lateral temporal cortex at 4.92 to 6.6 mCi, iv administered at 10 mins post SB612111-treatment measured from 10 to 120 mins by PET imaging analysis; type: ADME, organism-based, Macaca mulatta; details: rhesus monkey, in vivo
Plasma [22] = experiment: Drug metabolism in SB612111-pretreated monkey plasma assessed as radiometabolite formation at 4.9 to 6.6 mCi, iv administered as bolus dose 10 mins post SB612111-treatment up to 100 mins; type: ADME, organism-based, Macaca mulatta; details: rhesus monkey, in vivo
[23] = Drug uptake in monkey cerebellum at 6.2 mCi, iv administered as bolus dose followed by naloxone-treatment at 37 mins measured at 120 mins by PET imaging analysis; type: ADME, organism-based, Macaca mulatta; details: rhesus monkey, in vivo, 2 h; procedure, shortened: as §2
[24] = Metabolic stability in monkey blood for 0.5 hrs; type: ADME, tissue-based, Macaca mulatta; details: rhesus monkey, read-out: Stability
Procedure, shortened: (§4)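 The [11C]-labelled radioligand was incubated in vitro in monkey whole blood or monkey plasma for 0.5 h at room temperature. Stability was expressed as the percentage of radioactivity remaining as unchanged radioligand (n = 6).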

[25] = Fraction unbound in human plasma; type: ADME, cell-free; procedure, shortened: as §3
[26] = Drug uptake in monkey caudate at 4.92 to 6.6 mCi, iv administered as bolus dose measured at 120 mins by PET imaging analysis; type: ADME, organism-based, Macaca mulatta, Caudate nucleus; details: rhesus monkey, in vivo, 2 h
[27] = Drug uptake in monkey lateral temporal cortex at 6.2 mCi, iv administered as bolus dose followed by naloxone-treatment at 37 mins measured at 120 mins by PET imaging analysis; type: ADME, organism-based, Macaca mulatta; details: rhesus monkey, in vivo, 2 h; procedure, shortened: as §2
[28] = Metabolic stability in monkey plasma for 0.5 hrs; type: ADME, cell-free, Macaca mulatta; details: rhesus monkey, read-out: Stability; procedure, shortened: as §4
[29] = Drug uptake in monkey amygdala at 6.2 mCi, iv administered as bolus dose followed by naloxone-treatment at 37 mins measured at 120 mins by PET imaging analysis; type: ADME, organism-based, Macaca mulatta; details: rhesus monkey, in vivo, 2 h; procedure, shortened: as §2
[30] = Drug uptake in monkey amygdala at 6.2 mCi, iv administered as bolus dose followed by SB612111-treatment at 40 mins measured at 100 mins by PET imaging analysis; type: ADME, organism-based, Macaca mulatta; details: rhesus monkey, in vivo; procedure, shortened: as §1
[31] = Metabolic stability in monkey plasma at 4.9 to 6.6 mCi, iv administered as bolus dose up to 100 mins; type: ADME, organism-based, Macaca mulatta; details: rhesus monkey, read-out: Stability
Procedure, shortened: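 For baseline scans, male rhesus monkeys were immobilized with ketamine and kept under 1–3% isoflurane. Plasma sampled during the scan was extracted into acetonitrile, and the supernatant was analysed by HPLC for the parent fraction.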

Brain [32] = experiment: Drug uptake in NOP knockout mouse brain at 0.6 nM after 120 mins by autoradiographic analysis; type: ADME, tissue-based
Plasma [33] = experiment: Drug metabolism in monkey plasma assessed as radiometabolite formation at 4.9 to 6.6 mCi, iv administered as bolus dose up to 100 mins; type: ADME, organism-based, Macaca mulatta; details: rhesus monkey, in vivo
[34] = Drug uptake in monkey amygdala at 4.92 to 6.6 mCi, iv administered as bolus dose measured at 120 mins by PET imaging analysis; type: ADME, organism-based, Macaca mulatta; details: rhesus monkey, in vivo, 2 h
[35] = Drug uptake in monkey hypothalamus at 4.92 to 6.6 mCi, iv administered as bolus dose measured at 120 mins by PET imaging analysis; type: ADME, organism-based, Macaca mulatta; details: rhesus monkey, in vivo, 2 h
[36] = Drug uptake in monkey lateral temporal cortex at 4.92 to 6.6 mCi, iv administered as bolus dose measured at 120 mins by PET imaging analysis; type: ADME, organism-based, Macaca mulatta; details: rhesus monkey, in vivo, 2 h
[37] = Drug uptake in monkey lateral temporal cortex at 6.2 mCi, iv administered as bolus dose followed by SB612111-treatment at 40 mins measured at 100 mins by PET imaging analysis; type: ADME, organism-based, Macaca mulatta; details: rhesus monkey, in vivo; procedure, shortened: as §1
Plasma [38] = experiment: Metabolic stability in SB612111-pretreated monkey plasma at 4.9 to 6.6 mCi, iv administered as bolus dose 10 mins post SB612111-treatment up to 100 mins; type: ADME, organism-based, Macaca mulatta; details: rhesus monkey, in vivo
Procedure, shortened: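 Preblock scans were run in the same anesthetized (ketamine, isoflurane) rhesus monkeys about 3 h after the baseline scan. Plasma was extracted into acetonitrile, and the supernatant was analysed by HPLC to give the percentage of radioactivity present as unchanged radioligand over time.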

Brain [39] = experiment: Drug uptake in 129/S6 mouse brain at 0.6 nM after 120 mins by autoradiographic analysis; type: ADME, tissue-based
[40] = Drug uptake in monkey caudate at 6.2 mCi, iv administered as bolus dose followed by naloxone-treatment at 37 mins measured at 120 mins by PET imaging analysis; type: ADME, organism-based, Macaca mulatta, Caudate nucleus; details: rhesus monkey, in vivo, 2 h; procedure, shortened: as §2
[41] = Drug uptake in SB612111-pretreated monkey lateral temporal cortex at 4.92 to 6.6 mCi, iv administered at 10 mins post SB612111-treatment measured within 10 mins by PET imaging analysis; type: ADME, organism-based, Macaca mulatta; details: rhesus monkey, in vivo

SMILES: [11CH3]NC(=O)[C@@H](Cc1ccccc1F)CN1CCC2(CC1)OCCc1cc(F)sc12
- Drug uptake [1]: Active
- Drug uptake [2]: Active
- Drug uptake [3]: Active
- Drug uptake [4]: Not Active
- Drug uptake [5]: Not Active
- Drug uptake [6]: Not Active
- Drug uptake [7]: Not Active
- Drug uptake [8]: Active
- Drug uptake [9]: Not Active
- Drug uptake [10]: Not Active
- remaining at 2 h [11]: 98.9%
- Drug uptake [12]: Active
- Drug uptake [13]: Active
- Drug uptake [14]: Active
- Drug uptake [15]: Not Active
- Drug uptake [16]: Active
- Drug uptake [17]: Not Active
- Drug uptake [18]: Not Active
- Drug uptake [19]: Active
- fraction unbound [20]: 0.113
- Drug uptake [21]: Not Active
- Drug metabolism (Plasma [22]): Active
- Drug uptake [23]: Not Active
- remaining at 0.5 h [24]: 100%
- fraction unbound [25]: 0.11
- Drug uptake [26]: Not Active
- Drug uptake [27]: Not Active
- remaining at 0.5 h [28]: 99.9%
- Drug uptake [29]: Not Active
- Drug uptake [30]: Not Active
- remaining at 100 min [31]: 94.9%
- Drug uptake (Brain [32]): Not Active
- Drug metabolism (Plasma [33]): Active
- Drug uptake [34]: Not Active
- Drug uptake [35]: Not Active
- Drug uptake [36]: Not Active
- Drug uptake [37]: Not Active
- Stability (Plasma [38]): 94.9%
- Drug uptake (Brain [39]): Active
- Drug uptake [40]: Not Active
- Drug uptake [41]: Active
